Tn6 DDE FP = disrupts Tn6 cyclic peptide binding to fibrin D-Dimer-E complex | P02675 | Fibrin DD(E) TRITC-Tn6 fluorescence polarization displacement | inhibition, % at 8.3 µM | 0.21% of 370,000 active | AID 720509;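 active = inhibition above a per-campaign cutoff: mean of compounds within control limits plus 3 SD, cut at about 15% in these data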;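 note: 0% = median of all compound wells on the plate and 100% = blocking peptide control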
Target sequence (P02675 whole entry, looked up): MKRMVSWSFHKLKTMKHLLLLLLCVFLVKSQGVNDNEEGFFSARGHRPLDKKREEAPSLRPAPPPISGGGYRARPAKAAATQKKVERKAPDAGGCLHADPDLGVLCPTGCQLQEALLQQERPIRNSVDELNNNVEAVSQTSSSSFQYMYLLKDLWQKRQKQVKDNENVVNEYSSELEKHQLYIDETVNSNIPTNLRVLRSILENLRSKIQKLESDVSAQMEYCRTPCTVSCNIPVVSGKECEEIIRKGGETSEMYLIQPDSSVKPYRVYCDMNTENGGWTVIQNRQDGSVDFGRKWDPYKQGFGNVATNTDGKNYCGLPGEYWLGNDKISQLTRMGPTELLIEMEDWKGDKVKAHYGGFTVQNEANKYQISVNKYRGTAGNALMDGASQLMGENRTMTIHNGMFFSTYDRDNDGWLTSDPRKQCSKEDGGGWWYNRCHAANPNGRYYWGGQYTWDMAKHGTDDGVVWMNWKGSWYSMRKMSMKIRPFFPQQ
PLC-beta3 inh = blocks human PLC-beta3 enzyme activity; Q01970; Purified PLC-beta3, fluorogenic substrate, fluorescence; inhibition, % at 12.2 µM; 0.18% of 370,000 active; AID 720704; in the data active = inhibition above about 11%;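 note: 0% = median of compound wells on plate and 100% = full blocker control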
ADAM10 inh = inhibits human ADAM10 | O14672 | recombinant ADAM10, EDANS/DABCYL FRET peptide cleavage, 3 h | inhibition, % at 7 µM | 0.62% of 370,000 active | AID 720582;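 active = inhibition above a per-campaign cutoff equal to the mean of compounds falling between control-based bounds plus 3 SD, cut at about 20% in these data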;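 note: 0% = DMSO wells while the 100% control is not disclosed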
Tn7 DDE FP = inhibitors of Tn7 peptide binding to human fibrin DD(E) | P02675 | FP displacement of FITC-Tn7 peptide from fibrin DD(E); 0% = median of compound wells per plate | inhibition, % at 8.3 µM | 0.13% of 370,000 active | AID 720508;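 active = inhibition above the mean of compounds falling within the control limits plus 3 SD of them, cut at about 14% in these data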;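 note: 0% = plate median of compound wells and 100% = 10 µM Aha-Tn7 peptide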
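Test system: human clot-derived fibrin DD(E) complex / Quantity: 2 µM final DD(E) protein / Incubation: 10 min plus 3 h, room temperature / Measured by: fluorescence polarization / Benchmarks: high control of 10 µM Aha-Tn7 peptide / Replicates: singlicate testing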
PLC-gamma1 inh = inhibitors of human phospholipase C gamma1; purified PLC-gamma1, fluorogenic substrate, fluorescence; P19174; AID 720700; 0.84% of 370,000 active; inhibition, % at 12.2 µM; in the data active = inhibition above about 9.5%
ADAM17 inh = inhibitors of human ADAM17. recombinant ADAM17, EDANS/DABCYL FRET peptide cleavage. inhibition, % at 6.95 µM. 0.83% of 370,000 active;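 active = inhibition above the mean of compounds lying between control limits plus 3 SD, set per campaign, cut at about 8.5% in these data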;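 note: 0% = DMSO-only wells as the low control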
ADAM10 confirm = confirmation of inhibitors of human ADAM10; inhibition, % at 6.95 µM; ADAM10 QFRET peptide cleavage, EDANS fluorescence; shares compounds with ADAM10 inh; 1% of 2,100 active; AID 743208;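 active = inhibition above about 20% chosen separately for each screening run, limit read from the data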;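 note: 0% = DMSO wells and 100% = marimastat wells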
ADAM17 ctr = counter-screen for ADAM10 exosite inhibitors: inhibitors of human ADAM17. 0.5% of 2,100 active. ADAM17 QFRET peptide cleavage, EDANS fluorescence. inhibition, % at 6.95 µM. AID 743214. shares compounds with ADAM10 inh;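 active = mean triplicate inhibition above the solvent-only control wells' mean plus 3 SD, cut at about 12% in these data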;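 note: 0% = DMSO wells and 100% = marimastat wells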
ADAM10 counter = counter-screen for ADAM17 exosite inhibitors: inhibitors of human ADAM10. shares compounds with ADAM17 inh. recombinant ADAM10, EDANS/DABCYL FRET peptide cleavage, 3 h. inhibition, % at 6.95 µM. 47% of 2,900 active;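 active = mean inhibition over the triplicate runs exceeds the activity threshold set in the earlier primary screen, cut at about 20% in these data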;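 note: 0% = DMSO wells and 100% = marimastat wells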
ADAM17 confirm = confirmation of inhibitors of human ADAM17; shares compounds with ADAM17 inh; recombinant ADAM17, EDANS/DABCYL QFRET peptide cleavage; inhibition, % at 6.95 µM; 65% of 2,900 active;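 active = mean inhibition across replicates above the hit cutoff set in the primary screen, cut at about 8.5% in these data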;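 note: 0% = DMSO wells and 100% = marimastat wells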
Active calls of the source: *; . = no result shown. Sampled rows, rich in hits. Any-hit rate of the full collection: about 2.3%.

SMILES	Tn6 DDE FP	PLC-beta3 inh	ADAM10 inh	Tn7 DDE FP	PLC-gamma1 inh	ADAM17 inh	ADAM10 confirm	ADAM17 ctr	ADAM10 counter	ADAM17 confirm
Cc1ccccc1CN1CCCCC(NC(=O)Nc2ccccc2-c2ccccc2)C1=O (centres undefined)	2	-1	9	3	1	0	.	.	.	.
COc1ccc(N2CCC(CNC(=S)Nc3cccc(OC)c3)C2)cc1 (centres undefined)	1	-7	20*	-2	-7	8.8*	3	1	11	11*
COC(=O)NCc1ccc(CNC(=O)OC)cc1	1	6	0	-5	3	0	.	.	.	.
CN(C)S(=O)(=O)c1cccc(NC(=O)COC(=O)c2cn(-c3ccccc3)nc2-c2ccccc2)c1	-10	6	29*	5	6	11*	8	3	31*	19*
O=C(COC(=O)c1ccc(Sc2ncn[nH]2)c([N+](=O)[O-])c1)Nc1ccc(Cl)c(Cl)c1	-4	-2	20*	4	2	10.0*	8	1	38*	20*
C/C=C/C(=O)N1CCC(C(=O)NCC2COc3ccccc3O2)CC1 (centres undefined)	2	4	8	0	3	2	.	.	.	.
COc1ccc(N(CC(=O)Nc2ccccc2OC)S(=O)(=O)c2ccccc2)cc1Cl	3	-9	13	9	1	8	.	.	.	.
CCCCN1C(=O)N2Cc3ccccc3C2CS1(=O)=O (centres undefined)	1	3	1	-1	-1	0	.	.	.	.
O=C(C1CCC(Cn2c(=S)[nH]c3ccccc3c2=O)CC1)N1CCN(c2ccccc2)CC1 (centres undefined)	-6	5	25*	-1	2	9.1*	11	3	17	7
CCN(CC(=O)Nc1cccc(OC)c1)CC(=O)Nc1ccc(Br)c(C)c1	2	-2	23*	2	6	12*	2	1	45*	16*
CC(=O)c1cc(-c2ccccc2)n(CC(=O)NCc2ccccc2)c1C	-1	2	0	-6	3	3	.	.	.	.
COc1ccc(CNC(=O)c2cccc(S(=O)(=O)N3CCCCC3)c2)cc1OC	1	-4	-4	-12	1	1	.	.	.	.
CC(C)(C)NC(=O)C(c1ccc(-c2ccccc2)cc1)N(C[C@H]1CC[C@@H]([C@@H]2CC[C@H](CO)O2)O1)C(=O)c1ccc2ccccc2c1 (some centres undefined)	-4	4	21*	2	4	10*	3	1	16	10*
Nc1cc(OC(=O)c2cccs2)nn1S(=O)(=O)c1ccccc1	0	0	4	6	0	-2	.	.	.	.
COc1ccc(NS(=O)(=O)c2ccc3oc(SCc4ccc(F)cc4)nc3c2)cc1	-9	0	25*	-6	1	11*	7	4	22*	12*
O=C(Cn1c(=O)c2cccn2c2cccnc21)NCCCN1CCN(c2ccc(Cl)cc2)CC1	1	4	-9	-1	-1	-3	.	.	.	.
O=C(Nc1nncs1)C12CC3CC(CC(C3)C1)C2	-4	-1	15	2	7	0	.	.	.	.
C(=C\c1ccccc1)/CN1CCN(C(c2ccccc2)c2nnnn2-c2ccc3c(c2)OCCO3)CC1 (centres undefined)	4	1	29*	-1	9	14*	5	2	20*	9.9*
Nc1cc(OC(=O)c2c(F)cccc2Cl)nn1S(=O)(=O)c1ccccc1	3	1	28*	-6	7	12*	7	2	18	11*

Assay outcomes deposited in PubChem by The Scripps Research Institute Molecular Screening Center.
